Test results: ChEMBL document CHEMBL3734725, “Design, synthesis and preliminary biological studies of pyrrolidine derivatives as Mcl-1 inhibitors” (Bioorg Med Chem, 2015)
Blank lines part the entries; values can stand above or below the compound they belong to.

Columns and labels:
[1] = biological target: Induced myeloid leukemia cell differentiation protein Mcl-1 (Homo sapiens, UniProt Q07820); test: Competitive binding affinity to Mcl-1 (unknown origin) using 5-FAM-Bid-BH3 peptide preincubated for 30 mins before 5-FAM-Bid-BH3 peptide addition and measured 20 mins after 5-FAM-Bid-BH3 peptide addition by fluorescence polarization assay
Sequence of Induced myeloid leukemia cell differentiation protein Mcl-1 (Q07820 whole entry): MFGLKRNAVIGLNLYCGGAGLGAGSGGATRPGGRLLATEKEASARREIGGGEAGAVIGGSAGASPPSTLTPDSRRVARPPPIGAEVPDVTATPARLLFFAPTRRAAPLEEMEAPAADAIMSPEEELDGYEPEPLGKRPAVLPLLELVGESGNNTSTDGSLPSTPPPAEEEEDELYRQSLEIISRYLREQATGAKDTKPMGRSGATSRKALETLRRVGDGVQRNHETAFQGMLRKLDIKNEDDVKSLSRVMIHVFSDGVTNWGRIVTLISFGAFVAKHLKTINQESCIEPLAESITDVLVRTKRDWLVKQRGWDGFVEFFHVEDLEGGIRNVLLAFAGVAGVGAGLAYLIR
In short: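 Mcl-1 preincubated 30 min at room temperature with compound in PBS (pH 7.3; 140 mM NaCl, 2.7 mM KCl, 1.8 mM KH₂PO₄). IC50 fitted, Ki calculated; three separate experiments.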

[2] = tested on: K562; test: Antiproliferative activity against human K562 cells after 48 hrs by MTT assay; format: functional, cell-based; conditions: K562, 48 h
In short: (§1)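 Cells grown in RPMI1640 with 10% fetal bovine serum at 37 °C, 5% CO₂. Log-phase cells seeded at 5000 per well and incubated 12 h, then exposed to a range of compound concentrations for 48 h. MTT (5 mg/mL) added for 4 h, medium removed, formazan dissolved in DMSO, absorbance read. IC50 reported.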

[3] = Antiproliferative activity against human PC3 cells after 48 hrs by MTT assay; format: functional, cell-based; conditions: PC-3, 48 h; in short: as §1
[4] = biological target: Bcl-2-like protein 1 (Homo sapiens, UniProt Q07817); test: Competitive binding affinity to Bcl-XL (unknown origin) using 5-FAM-Bid-BH3 peptide preincubated for 30 mins before 5-FAM-Bid-BH3 peptide addition and measured 20 mins after 5-FAM-Bid-BH3 peptide addition by fluorescence polarization assayy
Sequence of Bcl-2-like protein 1 (Q07817 whole entry): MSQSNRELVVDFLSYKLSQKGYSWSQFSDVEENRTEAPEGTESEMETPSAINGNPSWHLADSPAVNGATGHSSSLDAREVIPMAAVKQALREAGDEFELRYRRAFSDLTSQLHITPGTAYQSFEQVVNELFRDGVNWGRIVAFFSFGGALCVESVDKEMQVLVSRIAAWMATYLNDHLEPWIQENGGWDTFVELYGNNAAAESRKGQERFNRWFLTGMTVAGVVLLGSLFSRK
In short: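 Same FP competition with FAM-Bid-BH3 peptide at 10 nM final in PBS pH 7.3. Protein and compound preincubated 30 min at room temperature. Final Bcl-2 376 nM, final Bcl-XL 170 nM. Polarization read at ex 485/em 535 nm in triplicate. IC50 fitted, then converted to Ki.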

[5] = biological target: Apoptosis regulator Bcl-2 (Homo sapiens, UniProt P10415); test: Competitive binding affinity to Bcl-2 (unknown origin) using 5-FAM-Bid-BH3 peptide preincubated for 30 mins before 5-FAM-Bid-BH3 peptide addition and measured 20 mins after 5-FAM-Bid-BH3 peptide addition by fluorescence polarization assay
Sequence of Apoptosis regulator Bcl-2 (P10415 whole entry): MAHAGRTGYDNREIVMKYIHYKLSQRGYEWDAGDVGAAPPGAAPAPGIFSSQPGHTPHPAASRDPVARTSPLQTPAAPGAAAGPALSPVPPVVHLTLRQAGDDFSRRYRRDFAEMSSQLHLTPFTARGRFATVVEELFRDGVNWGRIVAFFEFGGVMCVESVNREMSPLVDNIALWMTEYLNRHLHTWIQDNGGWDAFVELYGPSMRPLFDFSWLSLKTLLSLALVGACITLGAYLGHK
In short: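 Same FP competition with FAM-Bid-BH3 peptide at 10 nM final in PBS pH 7.3. Protein and compound preincubated 30 min at room temperature. IC50 fitted, then converted to Ki.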

[6] = tested on: MDA-MB-231; test: Antiproliferative activity against human MDA-MB-231 cells after 48 hrs by MTT assay; format: functional, cell-based; conditions: MDA-MB-231, 48 h; in short: as §1

Ki [1]: > 10 µM
Compound: CC(C)[C@H](NC(=O)[C@@H]1C[C@H](Oc2ccc(-c3ccccc3)cc2)CN1C(=O)OC(C)(C)C)C(=O)O

Ki [1]: > 10 µM
Compound: CC(C)(C)OC(=O)N1C[C@@H](Oc2ccc(Br)cc2)C[C@H]1C(=O)N[C@@H](Cc1ccccc1)C(=O)O

Ki [1]: > 10 µM
Compound: CC(C)[C@H](NC(=O)[C@@H]1C[C@H](Oc2ccc(Br)cc2)CN1C(=O)OC(C)(C)C)C(=O)O

Ki [1]: > 10 µM
Compound: CC(C)C[C@H](NC(=O)[C@@H]1C[C@H](Oc2ccc(-c3ccccc3)cc2)CN1C(=O)OC(C)(C)C)C(=O)O

Ki [1]: > 10 µM
Compound: CC(C)(C)OC(=O)N1C[C@@H](Oc2ccc(-c3ccccc3)cc2)C[C@H]1C(=O)NCC(=O)O

Ki [1]: > 10 µM
Compound: CC(C)(C)OC(=O)N1C[C@@H](Oc2ccc(Br)cc2)C[C@H]1C(=O)N[C@H](C(=O)O)c1ccccc1

Ki [1]: > 10 µM
Compound: CC(C)(C)OC(=O)N1C[C@@H](Oc2ccc(Br)cc2)C[C@H]1C(=O)NCC(=O)O

Ki [1]: > 10 µM
Compound: CC(C)C[C@H](NC(=O)[C@@H]1C[C@H](Oc2ccc(Br)cc2)CN1C(=O)OC(C)(C)C)C(=O)O

Further lines, the compound ahead of its results:

Compound: Cc1ccc(-c2ccc(O[C@H]3C[C@@H](C(=O)N[C@@H](Cc4ccccc4)C(=O)NS(=O)(=O)c4ccc(C)cc4)N(C(=O)OC(C)(C)C)C3)cc2)cc1
Ki [1]: 1.9 µM

Compound: Cc1ccc(-c2ccc(O[C@H]3C[C@@H](C(=O)N[C@@H](Cc4ccccc4)C(=O)NS(=O)(=O)c4ccc(Cl)c([N+](=O)[O-])c4)N(C(=O)OC(C)(C)C)C3)cc2)cc1
IC50 [2]: 22.4 µM
IC50 [3]: 13.5 µM
Ki [4]: 8.7 µM
Ki [5]: 4.6 µM
IC50 [6]: 15.4 µM

Compound: CC(C)(C)OC(=O)N1C[C@@H](Oc2ccc(-c3ccccc3)cc2)C[C@H]1C(=O)N[C@@H](Cc1ccc(Br)cc1)C(=O)NS(=O)(=O)c1ccc(Cl)c([N+](=O)[O-])c1
IC50 [2]: 23 µM
IC50 [3]: 10.7 µM
Ki [4]: 2.2 µM
Ki [5]: 0.93 µM
IC50 [6]: 13.6 µM

Compound: CC(C)(C)OC(=O)N1C[C@@H](Oc2ccc(-c3ccccc3)cc2)C[C@H]1C(=O)N[C@@H](Cc1ccc(Br)cc1)C(=O)NS(=O)(=O)c1ccccc1
Ki [1]: 1.2 µM

Compound: Cc1ccc(-c2ccc(O[C@H]3C[C@@H](C(=O)N[C@@H](Cc4ccccc4)C(=O)NS(=O)(=O)c4ccccc4)N(C(=O)OC(C)(C)C)C3)cc2)cc1
Ki [1]: 1.6 µM

Compound: Cc1ccc(S(=O)(=O)NC(=O)[C@H](Cc2ccc(Br)cc2)NC(=O)[C@@H]2C[C@H](Oc3ccc(-c4ccccc4)cc3)CN2C(=O)OC(C)(C)C)cc1
Ki [1]: 0.99 µM

Compound: CC(C)(C)OC(=O)N1C[C@@H](Oc2ccc(-c3ccccc3)cc2)C[C@H]1C(=O)N[C@@H](Cc1c[nH]c2ccccc12)C(=O)NS(=O)(=O)c1ccccc1
Ki [1]: 3.2 µM

Compound: CC(C)(C)OC(=O)N1C[C@@H](Oc2ccc(-c3ccccc3)cc2)C[C@H]1C(=O)N[C@H](C(=O)O)c1ccccc1
Ki [1]: > 10 µM

Compound: Cc1ccc(S(=O)(=O)NC(=O)[C@H](Cc2ccccc2)NC(=O)[C@@H]2C[C@H](Oc3ccc(-c4ccccc4)cc3)CN2C(=O)OC(C)(C)C)cc1
Ki [1]: 3.3 µM

Compound: CC(C)(C)OC(=O)N1C[C@@H](Oc2ccc(-c3ccccc3)cc2)C[C@H]1C(=O)N[C@@H](Cc1ccccc1)C(=O)O
Ki [1]: 8.4 µM

Compound: Cc1ccc(-c2ccc(O[C@H]3C[C@@H](C(=O)N[C@@H](Cc4ccc(Br)cc4)C(=O)NS(=O)(=O)c4ccc(Cl)c([N+](=O)[O-])c4)N(C(=O)OC(C)(C)C)C3)cc2)cc1
IC50 [2]: 22.1 µM
IC50 [3]: 13.8 µM
Ki [4]: 1.2 µM
Ki [5]: 0.55 µM
IC50 [6]: 14.9 µM

Compound: CC(C)(C)OC(=O)N1C[C@@H](Oc2ccc(-c3ccc(Cl)cc3)cc2)C[C@H]1C(=O)N[C@@H](Cc1ccc(Br)cc1)C(=O)NS(=O)(=O)c1ccc(Cl)c([N+](=O)[O-])c1
IC50 [2]: 21.9 µM
IC50 [3]: 11.2 µM
Ki [4]: 2.1 µM
Ki [5]: 0.83 µM
IC50 [6]: 15.8 µM

Compound: Cc1cc2c(C(C)C)c(O)c(O)c(C=O)c2c(O)c1-c1c(C)cc2c(C(C)C)c(O)c(O)c(C=O)c2c1O [GOSSYPOL]
IC50 [2]: 5.91 µM
IC50 [3]: 5.78 µM
Ki [4]: 0.77 µM
IC50 [6]: 9.42 µM
Ki [1]: 0.39 µM
